Assay results as given in ChEMBL document CHEMBL4014341, “Discovery of a Human Neuromedin U Receptor 1-Selective Hexapeptide Agonist with Enhanced Serum Stability” (J Med Chem, 2017).
pEC50: −log10 of the molar value. Peptide text beside a SMILES is read from it.

Target: T1, Neuromedin-U receptor 1 (Homo sapiens, UniProt Q9HB89)
T1 sequence (Q9HB89 whole entry): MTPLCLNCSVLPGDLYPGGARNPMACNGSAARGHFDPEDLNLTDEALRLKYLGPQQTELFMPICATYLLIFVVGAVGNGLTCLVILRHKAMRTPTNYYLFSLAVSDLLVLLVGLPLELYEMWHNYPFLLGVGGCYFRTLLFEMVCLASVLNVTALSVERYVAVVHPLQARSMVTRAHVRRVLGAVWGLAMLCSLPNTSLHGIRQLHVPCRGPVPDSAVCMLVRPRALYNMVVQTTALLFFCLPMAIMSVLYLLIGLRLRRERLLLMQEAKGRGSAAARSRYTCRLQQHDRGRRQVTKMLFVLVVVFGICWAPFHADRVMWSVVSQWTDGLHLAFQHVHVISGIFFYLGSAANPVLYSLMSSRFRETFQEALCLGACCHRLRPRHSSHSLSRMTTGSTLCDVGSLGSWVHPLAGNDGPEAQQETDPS
Experiment: Agonist activity at human NMUR1 expressed in CHO cells assessed as induction of Ca2+ flux after 18 hrs by Fluo-4 AM dye based FLIPR assay
Type: functional, cell-based
In short: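 CHO cells stably expressing human NMUR1 or NMUR2 were seeded at 2.0 × 10^4/well. After 18 h they were loaded 40 min with 4 μM Fluo-4 AM in HBSS/10 mM HEPES/2.5 mM probenecid pH 7.4 with 1% FCS, then washed. Peptides in buffer with 0.05% BSA/0.001% Triton X-100 were tested at 10−12−10−6 M in triplicate. Calcium flux was read by FLIPR from the maximal value, and EC50 was obtained by curve fitting.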

Q: With `CC(C)C[C@H](NC(=O)[C@H](Cc1ccccc1)NC(=O)[C@H](Cc1ccc(O)cc1)NC(=O)CNC(=O)[C@H](CCCNC(=N)N)NC(=O)[C@H](CO)NC(=O)[C@H](CCC(N)=O)NC(=O)[C@H](CO)NC(=O)[C@H](C)NC(=O)[C@H](Cc1ccccc1)NC(=O)[C@@H]1CCCN1C(=O)[C@H](CO)NC(=O)[C@H](CCC(N)=O)NC(=O)[C@H](Cc1ccccc1)NC(=O)[C@H](CCC(=O)O)NC(=O)[C@H](CCC(=O)O)NC(=O)[C@H](CC(=O)O)NC(=O)[C@@H](NC(=O)[C@H](CCCNC(=N)N)NC(=O)[C@@H](N)Cc1ccccc1)C(C)C)C(=O)N[C@@H](Cc1ccccc1)C(=O)N[C@@H](CCCNC(=N)N)C(=O)N1CCC[C@H]1C(=O)N[C@@H](CCCNC(=N)N)C(=O)N[C@@H](CC(N)=O)C(N)=O` (H-FRVDEEFQSPFASQSRGYFLFRPRN-NH2) as the compound, how does the pEC50 read?
A: Its pEC50 is 9.77.
